Experimental data as given in ChEMBL document CHEMBL4184148 (Bioorg Med Chem Lett, 2017).

Key:
[1] = target: Myosin-IIIb (Homo sapiens) (UniProt Q8WXR4); test: Binding affinity to wild-type human partial length MYO3B (M1 to D357 residues) expressed in Escherichia coli BL21 at 1 uM by Kinomescan method relative to control
[2] = target: Serine/threonine-protein kinase PAK 2 (Homo sapiens) (UniProt Q13177); test: Binding affinity to wild-type human partial length PAK2 (P151 to R525 residues) expressed in Escherichia coli BL21 at 1 uM by Kinomescan method relative to control
Chain of Serine/threonine-protein kinase PAK 2 (Homo sapiens) (Q13177 whole entry, the tested form may be a part): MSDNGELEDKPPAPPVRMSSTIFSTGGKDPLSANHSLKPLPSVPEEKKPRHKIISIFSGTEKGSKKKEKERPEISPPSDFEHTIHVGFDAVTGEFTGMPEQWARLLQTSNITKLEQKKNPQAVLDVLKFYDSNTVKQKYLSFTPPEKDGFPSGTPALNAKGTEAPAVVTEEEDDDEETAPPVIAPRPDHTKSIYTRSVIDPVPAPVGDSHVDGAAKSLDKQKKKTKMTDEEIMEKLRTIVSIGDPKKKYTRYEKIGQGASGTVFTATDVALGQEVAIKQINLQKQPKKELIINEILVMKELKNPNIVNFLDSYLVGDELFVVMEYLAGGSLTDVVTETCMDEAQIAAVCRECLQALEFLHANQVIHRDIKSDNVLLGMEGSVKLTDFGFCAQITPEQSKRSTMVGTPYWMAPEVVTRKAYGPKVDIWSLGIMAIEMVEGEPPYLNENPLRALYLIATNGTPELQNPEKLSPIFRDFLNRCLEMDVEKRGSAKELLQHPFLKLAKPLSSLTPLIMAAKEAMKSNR

[3] = target: Myotonin-protein kinase (Homo sapiens) (UniProt Q09013); test: Binding affinity to wild-type human partial length DMPK (V47 to V415 residues) expressed in Escherichia coli BL21 at 1 uM by Kinomescan method relative to control
Chain of Myotonin-protein kinase (Homo sapiens) (Q09013 whole entry, the tested form may be a part): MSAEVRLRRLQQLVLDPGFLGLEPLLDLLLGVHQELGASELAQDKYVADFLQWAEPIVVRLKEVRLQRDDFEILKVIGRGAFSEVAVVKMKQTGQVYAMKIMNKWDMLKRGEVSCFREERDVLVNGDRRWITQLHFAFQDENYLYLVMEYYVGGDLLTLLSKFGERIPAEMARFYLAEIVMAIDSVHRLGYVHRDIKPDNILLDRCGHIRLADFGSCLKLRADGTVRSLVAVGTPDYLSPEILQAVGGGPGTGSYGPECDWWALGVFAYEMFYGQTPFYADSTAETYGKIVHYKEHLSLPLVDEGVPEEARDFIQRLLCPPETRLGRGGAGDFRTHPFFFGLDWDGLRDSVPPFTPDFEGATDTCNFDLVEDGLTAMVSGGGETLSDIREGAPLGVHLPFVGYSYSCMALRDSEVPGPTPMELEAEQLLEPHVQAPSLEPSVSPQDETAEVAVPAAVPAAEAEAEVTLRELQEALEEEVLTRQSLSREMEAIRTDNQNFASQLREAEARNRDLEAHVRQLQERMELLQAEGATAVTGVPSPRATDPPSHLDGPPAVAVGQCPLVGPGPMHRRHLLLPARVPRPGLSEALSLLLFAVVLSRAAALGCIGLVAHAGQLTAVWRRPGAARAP

[4] = target: Protein kinase C epsilon type (Homo sapiens) (UniProt Q02156); test: Binding affinity to wild-type human partial length PRKCE (A378 to P737 residues) expressed in HEK293 cells at 1 uM by Kinomescan method relative to control; assay type: cell-based
Chain of Protein kinase C epsilon type (Homo sapiens) (Q02156 whole entry, the tested form may be a part): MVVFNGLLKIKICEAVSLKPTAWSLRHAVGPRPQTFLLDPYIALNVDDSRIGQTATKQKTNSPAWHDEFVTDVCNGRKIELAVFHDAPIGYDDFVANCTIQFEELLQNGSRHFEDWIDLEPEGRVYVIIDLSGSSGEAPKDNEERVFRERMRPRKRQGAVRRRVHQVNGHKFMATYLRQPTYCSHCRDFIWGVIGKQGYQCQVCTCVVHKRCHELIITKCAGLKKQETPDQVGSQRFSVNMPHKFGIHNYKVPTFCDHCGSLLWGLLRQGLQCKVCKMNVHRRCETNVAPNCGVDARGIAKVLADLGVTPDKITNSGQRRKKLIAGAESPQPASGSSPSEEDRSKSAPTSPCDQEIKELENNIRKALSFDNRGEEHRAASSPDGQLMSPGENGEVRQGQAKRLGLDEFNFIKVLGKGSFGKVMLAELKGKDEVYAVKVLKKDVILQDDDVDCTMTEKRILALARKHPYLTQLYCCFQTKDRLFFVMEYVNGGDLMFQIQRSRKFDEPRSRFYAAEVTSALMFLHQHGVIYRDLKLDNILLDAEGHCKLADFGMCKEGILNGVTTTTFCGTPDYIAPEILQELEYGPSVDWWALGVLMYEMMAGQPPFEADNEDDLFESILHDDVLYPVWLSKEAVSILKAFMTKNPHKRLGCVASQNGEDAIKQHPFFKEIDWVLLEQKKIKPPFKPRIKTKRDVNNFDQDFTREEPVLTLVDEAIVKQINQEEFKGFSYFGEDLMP

Aurora kinase B = Aurora kinase B (Homo sapiens, UniProt Q96GD4); test: Inhibition of recombinant full length His-tagged human Aurora B expressed in baculovirus expression system by Z'LYTE assay
Outline: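 Z'LYTE biochemical kinase assay run at the Km ATP concentration for each kinase. IC50 was determined and reported ± standard error.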

[5] = target: Macrophage colony-stimulating factor 1 receptor (Homo sapiens) (UniProt P07333); test: Binding affinity to wild-type human partial length autoinhibited CSF1R (Y538 to S939 residues) expressed in HEK293 cells at 1 uM by Kinomescan method relative to control; assay type: cell-based; parameters: scale not given: the % may be the effect or the level left
[6] = target: Casein kinase II subunit alpha (Homo sapiens) (UniProt P68400); test: Binding affinity to wild-type human full length CSNK2A1 (M1 to Q391 residues) expressed in HEK293 cells at 1 uM by Kinomescan method relative to control; assay type: cell-based
Chain of Casein kinase II subunit alpha (Homo sapiens) (P68400 whole entry, looked up, the tested form may be a part): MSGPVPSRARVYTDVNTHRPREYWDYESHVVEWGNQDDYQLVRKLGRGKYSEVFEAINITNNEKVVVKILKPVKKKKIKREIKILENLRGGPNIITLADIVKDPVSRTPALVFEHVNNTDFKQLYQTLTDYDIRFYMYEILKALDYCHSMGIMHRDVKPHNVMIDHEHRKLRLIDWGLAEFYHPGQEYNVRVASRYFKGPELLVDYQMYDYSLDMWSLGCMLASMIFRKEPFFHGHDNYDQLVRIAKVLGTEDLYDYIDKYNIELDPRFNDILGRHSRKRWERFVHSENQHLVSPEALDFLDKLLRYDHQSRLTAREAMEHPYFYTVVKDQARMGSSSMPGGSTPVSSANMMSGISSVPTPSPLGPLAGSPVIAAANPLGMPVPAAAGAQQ
Outline: (§1)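 Run as one kinome-wide competition binding panel with each compound at a single fixed concentration. Results were plotted as a kinome-wide selectivity map.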

[7] = target: Serine/threonine-protein kinase 17B (Homo sapiens) (UniProt O94768); test: Binding affinity to wild-type human full length DRAK2 (M1 to C372 residues) expressed in Escherichia coli BL21 at 1 uM by Kinomescan method relative to control; outline: as §1
[8] = target: Calcium/calmodulin-dependent protein kinase type II subunit delta (Homo sapiens) (UniProt Q13557); test: Binding affinity to wild-type human partial length CAMK2D (M1 to E329 residues) expressed in Escherichia coli BL21 at 1 uM by Kinomescan method relative to control
Chain of Calcium/calmodulin-dependent protein kinase type II subunit delta (Homo sapiens) (Q13557 whole entry, the tested form may be a part, canonical isoform): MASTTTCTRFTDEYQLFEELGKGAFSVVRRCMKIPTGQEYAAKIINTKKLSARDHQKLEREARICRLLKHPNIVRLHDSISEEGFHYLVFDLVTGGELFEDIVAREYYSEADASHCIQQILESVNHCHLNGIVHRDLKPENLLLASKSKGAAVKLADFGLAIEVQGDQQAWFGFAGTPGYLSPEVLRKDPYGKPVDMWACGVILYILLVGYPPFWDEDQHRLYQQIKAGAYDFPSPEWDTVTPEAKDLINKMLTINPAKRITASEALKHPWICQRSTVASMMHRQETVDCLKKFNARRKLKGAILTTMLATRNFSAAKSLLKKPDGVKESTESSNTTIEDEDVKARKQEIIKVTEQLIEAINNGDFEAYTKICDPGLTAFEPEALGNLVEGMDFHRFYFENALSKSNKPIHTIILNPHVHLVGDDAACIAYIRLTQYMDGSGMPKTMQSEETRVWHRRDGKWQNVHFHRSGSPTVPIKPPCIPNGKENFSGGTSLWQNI

[9] = target: Casein kinase I isoform gamma-1 (Homo sapiens) (UniProt Q9HCP0); test: Binding affinity to wild-type human partial length CSNK1G1 (T15 to S353 residues) expressed in Escherichia coli BL21 at 1 uM by Kinomescan method relative to control
[10] = target: SNF-related serine/threonine-protein kinase (Homo sapiens) (UniProt Q9NRH2); test: Binding affinity to wild-type human partial length SNRK (M1 to E339 residues) expressed in HEK293 cells at 1 uM by Kinomescan method relative to control; assay type: cell-based
[11] = target: Dual specificity mitogen-activated protein kinase kinase 6 (Homo sapiens) (UniProt P52564); test: Binding affinity to wild-type human partial length MEK6 (K36 to D334 residues) expressed in Escherichia coli BL21 at 1 uM by Kinomescan method relative to control
[12] = target: NT-3 growth factor receptor (Homo sapiens) (UniProt Q16288); test: Binding affinity to wild-type human partial length TRKC (Q531 to G825 residues) expressed in HEK293 cells at 1 uM by Kinomescan method relative to control; assay type: cell-based
[13] = target: cAMP-dependent protein kinase catalytic subunit alpha (Homo sapiens) (UniProt P17612); test: Binding affinity to wild-type human partial length PKAC-alpha (G10 to F351 residues) expressed in Escherichia coli BL21 at 1 uM by Kinomescan method relative to control
[14] = target: Serine/threonine-protein kinase LATS2 (Homo sapiens) (UniProt Q9NRM7); test: Binding affinity to wild-type human partial length LATS2 (Q641 to V1088 residues) expressed in HEK293 cells at 1 uM by Kinomescan method relative to control; assay type: cell-based
[15] = target: Microtubule-associated serine/threonine-protein kinase 1 (Homo sapiens) (UniProt Q9Y2H9); test: Binding affinity to wild-type human partial length MAST1 (S346 to V730 residues) expressed in HEK293 cells at 1 uM by Kinomescan method relative to control; assay type: cell-based
[16] = target: Serine/threonine-protein kinase Nek2 (Homo sapiens) (UniProt P51955); test: Binding affinity to wild-type human partial length NEK2 (M1 to K309 residues) expressed in Escherichia coli BL21 at 1 uM by Kinomescan method relative to control
Chain of Serine/threonine-protein kinase Nek2 (Homo sapiens) (P51955 whole entry, the tested form may be a part): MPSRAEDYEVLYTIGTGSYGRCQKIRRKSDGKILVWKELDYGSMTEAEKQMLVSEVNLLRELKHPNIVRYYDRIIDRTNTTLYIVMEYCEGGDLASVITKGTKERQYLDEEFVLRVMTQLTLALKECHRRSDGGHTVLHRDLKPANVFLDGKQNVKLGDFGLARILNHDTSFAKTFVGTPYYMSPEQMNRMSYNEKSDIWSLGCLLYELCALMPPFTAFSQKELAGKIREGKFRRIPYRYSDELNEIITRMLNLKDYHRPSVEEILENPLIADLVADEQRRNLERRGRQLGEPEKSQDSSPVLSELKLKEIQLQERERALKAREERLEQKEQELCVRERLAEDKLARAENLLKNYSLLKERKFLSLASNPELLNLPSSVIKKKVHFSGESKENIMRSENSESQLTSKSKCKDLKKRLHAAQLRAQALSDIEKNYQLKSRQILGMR

[17] = target: Homeodomain-interacting protein kinase 1 (Homo sapiens) (UniProt Q86Z02); test: Binding affinity to wild-type human partial length HIPK1 (M146 to I555 residues) expressed in HEK293 cells at 1 uM by Kinomescan method relative to control; assay type: cell-based
[18] = target: Cyclin-dependent kinase 14 (Homo sapiens) (UniProt O94921); test: Binding affinity to wild-type human full length PFTK1 (M1 to H451 residues) expressed in Escherichia coli BL21 at 1 uM by Kinomescan method relative to control
Chain of Cyclin-dependent kinase 14 (Homo sapiens) (O94921 whole entry, the tested form may be a part): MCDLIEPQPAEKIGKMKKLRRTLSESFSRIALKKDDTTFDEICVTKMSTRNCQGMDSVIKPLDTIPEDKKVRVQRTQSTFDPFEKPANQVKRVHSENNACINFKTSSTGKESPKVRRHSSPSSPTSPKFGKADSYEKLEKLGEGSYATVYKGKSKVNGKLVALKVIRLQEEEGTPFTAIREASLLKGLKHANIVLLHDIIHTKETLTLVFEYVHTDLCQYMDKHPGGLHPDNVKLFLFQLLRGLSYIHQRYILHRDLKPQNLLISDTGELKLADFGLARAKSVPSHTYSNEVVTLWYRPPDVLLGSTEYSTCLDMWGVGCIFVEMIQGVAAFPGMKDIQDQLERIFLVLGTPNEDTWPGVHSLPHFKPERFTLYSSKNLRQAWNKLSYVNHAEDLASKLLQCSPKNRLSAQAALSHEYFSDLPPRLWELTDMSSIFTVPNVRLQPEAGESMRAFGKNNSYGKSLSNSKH
Outline: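 Kinome-wide competition binding panel run by an outside provider, with each compound tested at a single concentration. Activity is read against the kinase panel.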

[19] = target: Tyrosine-protein kinase receptor Tie-1 (Homo sapiens) (UniProt P35590); test: Binding affinity to wild-type human partial length TIE1 (T819 to A1138 residues) expressed in Escherichia coli BL21 at 1 uM by Kinomescan method relative to control
[20] = target: Serine/threonine-protein kinase TAO3 (Homo sapiens) (UniProt Q9H2K8); test: Binding affinity to wild-type human partial length TAOK3 (M1 to T316 residues) expressed in HEK293 cells at 1 uM by Kinomescan method relative to control; assay type: cell-based
[21] = target: Serine/threonine-protein kinase WNK1 (Homo sapiens) (UniProt Q9H4A3); test: Binding affinity to wild-type human partial length WNK1 (Q194 to A490 residues) expressed in HEK293 cells at 1 uM by Kinomescan method relative to control; assay type: cell-based
[22] = target: Mitogen-activated protein kinase 3 (Homo sapiens) (UniProt P27361); test: Binding affinity to wild-type human full length ERK1 (M1 to P379 residues) expressed in Escherichia coli BL21 at 1 uM by Kinomescan method relative to control; outline: as §1
[23] = target: Phosphatidylinositol 4,5-bisphosphate 3-kinase catalytic subunit beta isoform (Homo sapiens) (UniProt P42338); test: Binding affinity to wild-type human partial length PIK3CB (P118 to S1070 residues) expressed in HEK293 cells at 1 uM by Kinomescan method relative to control; assay type: cell-based
Chain of Phosphatidylinositol 4,5-bisphosphate 3-kinase catalytic subunit beta isoform (Homo sapiens) (P42338 whole entry, looked up, the tested form may be a part, canonical isoform): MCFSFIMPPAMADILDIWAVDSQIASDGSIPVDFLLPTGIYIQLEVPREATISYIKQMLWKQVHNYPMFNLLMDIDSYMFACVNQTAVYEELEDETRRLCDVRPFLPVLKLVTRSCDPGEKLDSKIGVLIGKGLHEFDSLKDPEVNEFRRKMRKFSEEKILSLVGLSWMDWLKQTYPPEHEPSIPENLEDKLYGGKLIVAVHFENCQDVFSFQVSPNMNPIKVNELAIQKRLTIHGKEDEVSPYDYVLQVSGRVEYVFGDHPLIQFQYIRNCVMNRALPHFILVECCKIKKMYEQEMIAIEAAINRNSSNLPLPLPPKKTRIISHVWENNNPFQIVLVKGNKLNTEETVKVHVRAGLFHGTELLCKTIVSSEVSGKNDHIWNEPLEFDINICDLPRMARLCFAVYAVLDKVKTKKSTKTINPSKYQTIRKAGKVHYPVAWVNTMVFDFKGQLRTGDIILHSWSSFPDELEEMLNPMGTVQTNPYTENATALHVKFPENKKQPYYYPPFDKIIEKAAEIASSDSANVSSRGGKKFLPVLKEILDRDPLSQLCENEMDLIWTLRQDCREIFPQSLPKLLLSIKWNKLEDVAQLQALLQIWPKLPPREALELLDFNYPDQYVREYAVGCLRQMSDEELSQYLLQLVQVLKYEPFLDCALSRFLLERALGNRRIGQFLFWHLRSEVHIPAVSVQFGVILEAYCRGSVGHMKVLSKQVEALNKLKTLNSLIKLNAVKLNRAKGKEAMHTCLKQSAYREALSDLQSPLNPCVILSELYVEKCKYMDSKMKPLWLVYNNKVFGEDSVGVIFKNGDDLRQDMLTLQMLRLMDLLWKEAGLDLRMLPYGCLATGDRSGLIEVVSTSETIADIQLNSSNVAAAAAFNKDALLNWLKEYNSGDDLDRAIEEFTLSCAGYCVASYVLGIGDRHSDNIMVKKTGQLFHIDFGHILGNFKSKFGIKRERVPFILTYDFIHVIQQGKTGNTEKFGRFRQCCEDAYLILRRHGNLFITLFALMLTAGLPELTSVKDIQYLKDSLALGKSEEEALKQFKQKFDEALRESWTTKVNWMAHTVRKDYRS

[24] = target: Serine/threonine-protein kinase TBK1 (Homo sapiens) (UniProt Q9UHD2); test: Binding affinity to wild-type human full length TBK1 (M1 to L729 residues) expressed in HEK293 cells at 1 uM by Kinomescan method relative to control; assay type: cell-based

SMILES | Activity [1] [%] | Activity [2] [%] | Activity [3] [%] | Activity [4] [%] | IC50 (Aurora kinase B) [µM] | Activity [5] [%] | Activity [6] [%] | Activity [7] [%] | Activity [8] [%] | Activity [9] [%] | Activity [10] [%] | Activity [11] [%] | Activity [12] [%] | Activity [13] [%] | Activity [14] [%] | Activity [15] [%] | Activity [16] [%] | Activity [17] [%] | Activity [18] [%] | Activity [19] [%] | other results
CCC(=O)Nc1ccc(C(=O)Nc2ccc(Nc3ncc4c(n3)N(C)c3ccc(C)cc3C(=O)N4C)cc2)cc1 | 100 | 99 | 100 | 100 | 0.041 | 65 | 47 | 100 | 99 | 100 | 75 | 97 | 89 | 87 | 92 | 80 | 100 | 67 | 95 | 88 | Activity [20]: 92%; Activity [21]: 100%; Activity [22]: 95%; Activity [23]: 50%; Activity [24]: 74%
C=CC(=O)Nc1ccc(C(=O)Nc2ccc(Nc3ncc4c(n3)N(C)c3ccc(C)cc3C(=O)N4C)cc2)cc1 | 100 | 86 | 96 | 87 | 0.029 | 100 | 95 | 87 | 100 | 100 | 100 | 100 | 100 | 100 | 100 | 90 | 99 | 87 | 100 | 96 | Activity [20]: 95%; Activity [21]: 100%; Activity [22]: 100%; Activity [23]: 100%; Activity [24]: 94%
